Assay results taken from ChEMBL document CHEMBL1142517, “Discovery of an orally bioavailable small molecule inhibitor of prosurvival B-cell lymphoma 2 proteins” (J Med Chem, 2008).

Tests used:
[1] = target: Apoptosis regulator Bcl-2 (Homo sapiens, UniProt P10415); experiment: Displacement of fluorescein labeled Bax peptide from Bcl2 by fluorescence polarization assay
[2] = Cytotoxicity against human NCI-H146 cells assessed as cell viability after 48 hrs in presence of 10% human serum; assay type: functional, cell-based; conditions: NCI-H146, 48 h
How it was run: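 NCI-H146 SCLC cells maintained in RPMI 1640 with 10% FBS at 37 °C, 5% CO2. Treated for 48 h in medium with 10% human serum. Viability by CellTiter-Glo luminescence. Values from duplicate runs.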

[3] = Cmax in Sprague-Dawley rat at 5 mg/kg, po; assay type: ADME, organism-based; design: dose 5 mg/kg, route oral; conditions: in vivo
How it was run: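 Rats (Sprague-Dawley) given 5 mg/kg by oral gavage in 10% DMSO/PEG-400, n = 3. Serial heparinized blood samples. Plasma drug level by LC-MS/MS after acetonitrile protein precipitation, quantified by linear regression of peak-area ratio to internal standard. Concentration–time data fitted multiexponentially.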

[4] = AUC in Sprague-Dawley rat at 5 mg/kg, po; assay type: ADME, organism-based; design: dose 5 mg/kg, route oral; conditions: plasma
How it was run: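 Sprague-Dawley rats, single 5 mg/kg oral dose by gavage in 10% DMSO in PEG-400, n = 3. Heparinized blood taken before dosing and at set times. Plasma proteins precipitated with acetonitrile, then LC-MS/MS against spiked plasma standards with an internal standard. AUC by linear trapezoidal rule.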

[5] = Oral bioavailability in Sprague-Dawley rat at 5 mg/kg; assay type: ADME, organism-based; conditions: in vivo
[6] = Ratio of AUC for Sprague-Dawley rat at 5 mg/kg, po to EC50 for human NCI-H146 cells in presence of 10% human serum; assay type: functional
How it was run: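 The cells were treated for 48 h in medium with 10% human serum, and viability was read by CellTiter-Glo luminescence.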

[7] = Cytotoxicity against IL3-dependent mouse FL5.12 cells overexpressing human Bcl2 assessed as cell viability after 24 hrs by MTS assay in absence of serum; assay type: functional, cell-based; conditions: FL5.12, 24 h
How it was run: (§1)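 Mouse FL5.12 cells transfected with Bcl-XL or Bcl-2, deprived of IL-3 (no FBS or WEHI-3B conditioned medium) for 2 days. Then moved to serum-free gelatin medium (3.4 mg/mL bovine gelatin) with serially diluted compound for 24 h. Viability by MTS or CellTiter-Glo. Determinations in duplicate.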

[8] = Cytotoxicity against IL3-dependent mouse FL5.12 cells overexpressing human Bcl-XL assessed as cell viability after 24 hrs by MTS assay in absence of serum; assay type: functional, cell-based; conditions: FL5.12, 24 h; how it was run: as §1
[9] = AUC in CD1 mouse at 50 mg/kg, po; assay type: ADME, organism-based; design: dose 50 mg/kg, route oral; conditions: plasma
How it was run: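 CD-1 mice, single 50 mg/kg oral gavage in 2% DMSO/5% Tween-80/20% propylene glycol/73% D5W, n = 27. Groups of three euthanized by CO2 at set times and blood taken by cardiac puncture. Plasma by LC-MS/MS. AUC by linear trapezoidal rule.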

[10] = AUC in Beagle dog at 2.5 mg/kg, iv or po; assay type: ADME, organism-based, Canis lupus familiaris; design: dose 2.5 mg/kg, route oral; conditions: plasma
How it was run: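 Beagle dogs, single 2.5 mg/kg dose in 10% DMSO in PEG-400, n = 3 per route. Intravenous dose given as a slow cephalic-vein bolus; oral dose by gavage followed by 10 mL water. Plasma by LC-MS/MS. AUC by linear trapezoidal rule.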

[11] = AUC in cynomolgus monkey at 2.5 mg/kg, po; assay type: ADME, organism-based, Macaca fascicularis; design: dose 2.5 mg/kg, route oral; conditions: plasma
How it was run: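 Cynomolgus monkeys, single 2.5 mg/kg oral dose in 10% DMSO in PEG-400 by gastric intubation followed by 5 mL water, n = 3. Serial heparinized plasma assayed by LC-MS/MS. AUC by linear trapezoidal rule.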

[12] = Oral elimination half life in Sprague-Dawley rat; assay type: ADME, organism-based; conditions: in vivo, read-out: beta t1/2 (converted)
[13] = Oral elimination half life in CD1 mouse; assay type: ADME, organism-based; conditions: in vivo, read-out: beta t1/2 (converted)
[14] = Oral elimination half life in Beagle dog; assay type: ADME, organism-based, Canis lupus familiaris; conditions: in vivo, read-out: beta t1/2 (converted)
[15] = Oral elimination half life in cynomolgus monkey; assay type: ADME, organism-based, Macaca fascicularis; conditions: in vivo, read-out: beta t1/2 (converted)
[16] = Oral bioavailability in CD1 mouse; assay type: ADME, organism-based; conditions: in vivo
[17] = Oral bioavailability in Beagle dog; assay type: ADME, organism-based, Canis lupus familiaris; conditions: in vivo
[18] = Oral bioavailability in cynomolgus monkey; assay type: ADME, organism-based, Macaca fascicularis; conditions: in vivo
[19] = Oral bioavailability in Sprague-Dawley rat; assay type: ADME, organism-based; conditions: in vivo
[20] = system: NCI-H1963 (Homo sapiens); experiment: Antitumor activity against human NCI-H1963 cells xenografted C.B-17 SCID-bg mouse assessed as inhibition of tumor growth at 100 mg/kg, po daily once for 21 days; conditions: 504 h, read-out: TGI

Chain of Apoptosis regulator Bcl-2 (P10415 whole entry): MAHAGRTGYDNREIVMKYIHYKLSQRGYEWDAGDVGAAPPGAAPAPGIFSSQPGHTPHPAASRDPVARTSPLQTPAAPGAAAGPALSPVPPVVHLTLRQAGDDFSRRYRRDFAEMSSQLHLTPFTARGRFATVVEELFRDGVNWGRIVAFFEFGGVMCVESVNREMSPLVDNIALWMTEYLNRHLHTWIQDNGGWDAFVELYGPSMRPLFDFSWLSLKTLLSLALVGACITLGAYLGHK

| SMILES | Ki [1] | EC50 [2] | AUC [4] | Ratio [6] | EC50 [7] | EC50 [8] | further results |
| --- | --- | --- | --- | --- | --- | --- | --- |
| O=C(NS(=O)(=O)c1ccc(N[C@H](CCN2CCOCC2)CSc2ccccc2)c([N+](=O)[O-])c1)c1ccc(N2CCN(Cc3ccccc3-c3ccc(Cl)cc3)CC2)cc1 | < 1 nM | 610 nM | 1.16 µM·h | 1.9 | – | – | Cmax [3]: 200 nM; bioavailability [5]: 16% |
| CN(C)CC[C@H](CSc1ccccc1)Nc1ccc(S(=O)(=O)NC(=O)c2ccc(N3CCN(CC4=C(c5ccc(Cl)cc5)CCCCC4)CC3)cc2)cc1[N+](=O)[O-] | < 1 nM | 51.9 nM | – | – | < 1 nM | 5 nM | – |
| CN(C)CC[C@H](CSc1ccccc1)Nc1ccc(S(=O)(=O)NC(=O)c2ccc(N3CCN(C/C4=C(\c5ccc(Cl)cc5)CCCCCC4)CC3)cc2)cc1[N+](=O)[O-] | < 1 nM | 200 nM | – | – | 39 nM | 21 nM | – |
| CN(C)CC[C@H](CSc1ccccc1)Nc1ccc(S(=O)(=O)NC(=O)c2ccc(N3CCN(CC4=C(c5ccc(Cl)cc5)CCCC4)CC3)cc2)cc1[N+](=O)[O-] | < 1 nM | 25.7 nM | 0.65 µM·h | 25.3 | 11 nM | 29 nM | – |
| CN(C)CC[C@H](CSc1ccccc1)Nc1ccc(S(=O)(=O)NC(=O)c2ccc(N3CCN(CC4=C(c5ccc(Cl)cc5)CCC(C)(C)C4)CC3)cc2)cc1[N+](=O)[O-] | < 1 nM | 98 nM | – | – | 0.6 nM | 0.9 nM | – |
| CN(C)CC[C@H](CSc1ccccc1)Nc1ccc(S(=O)(=O)NC(=O)c2ccc(N3CCN(Cc4ccccc4-c4ccc(Cl)cc4)CC3)cc2)cc1OC(F)(F)F | < 1 nM | 5080 nM | – | – | 230 nM | 805 nM | – |
| CN(C)CC[C@H](CSc1ccccc1)Nc1ccc(S(=O)(=O)NC(=O)c2ccc(N3CCN(Cc4ccccc4-c4ccc(Cl)cc4)CC3)cc2)cc1C(F)(F)F | < 1 nM | 2460 nM | 4.41 µM·h | 1.8 | 42 nM | 122 nM | Cmax [3]: 370 nM; bioavailability [5]: 24% |
| Cc1cc(S(=O)(=O)NC(=O)c2ccc(N3CCN(Cc4ccccc4-c4ccc(Cl)cc4)CC3)cc2)ccc1N[C@H](CCN(C)C)CSc1ccccc1 | < 1 nM | 28800 nM | – | – | 673 nM | – | – |
| O=C(NS(=O)(=O)c1ccc(N[C@H](CCN2CCOCC2)CSc2ccccc2)c(S(=O)(=O)C(F)(F)F)c1)c1ccc(N2CCN(CC3=C(c4ccc(Cl)cc4)CCCC3)CC2)cc1 | < 1 nM | 58.9 nM | 3.87 µM·h | 65.7 | 1.1 nM | 0.7 nM | AUC [9]: 25.2 µM·h; AUC [10]: 3.8 µM·h; AUC [11]: 1.9 µM·h |
| O=C(NS(=O)(=O)c1ccc(NCCSc2ccccc2)c([N+](=O)[O-])c1)c1ccc(N2CCN(Cc3ccccc3-c3ccc(Cl)cc3)CC2)cc1 | < 1 nM | 33000 nM | 10.4 µM·h | 0.32 | – | – | Cmax [3]: 1150 nM; bioavailability [5]: 28% |
| CN(C)CC[C@H](CSc1ccccc1)Nc1ccc(S(=O)(=O)NC(=O)c2ccc(N3CCN(Cc4ccccc4-c4ccc(Cl)cc4)CC3)cc2)cc1C#N | < 1 nM | 1930 nM | 2.19 µM·h | 1.1 | 49 nM | 225 nM | – |
| CN(C)CC[C@H](CSc1ccccc1)Nc1ccc(S(=O)(=O)NC(=O)c2ccc(N3CCN(Cc4ccccc4-c4ccc(Cl)cc4)CC3)cc2)cc1 | < 1 nM | 78700 nM | – | – | 2700 nM | 15000 nM | – |
| CN(C)CC[C@H](CSc1ccccc1)Nc1ccc(S(=O)(=O)NC(=O)c2ccc(N3CCN(Cc4ccccc4-c4ccc(Cl)cc4)CC3)cc2)cc1[N+](=O)[O-] [ABT 737] | – | 87 nM | 0.28 µM·h | – | 7.7 nM | 30 nM | bioavailability [5]: 6% |
| CN(C)CC[C@H](CSc1ccccc1)Nc1ccc(S(=O)(=O)NC(=O)c2ccc(N3CCN(CC4=C(c5ccc(Cl)cc5)CCC4)CC3)cc2)cc1[N+](=O)[O-] | < 1 nM | 691 nM | – | – | 51 nM | 143 nM | – |
| CN(C)CC[C@H](CSc1ccccc1)Nc1ccc(S(=O)(=O)NC(=O)c2ccc(N3CCN(Cc4ccccc4-c4ccc(Cl)cc4)CC3)cc2)cc1S(C)(=O)=O | < 1 nM | 3490 nM | – | – | 170 nM | 415 nM | – |
| CC1(C)CCC(c2ccc(Cl)cc2)=C(CN2CCN(c3ccc(C(=O)NS(=O)(=O)c4ccc(N[C@H](CCN5CCOCC5)CSc5ccccc5)c(S(=O)(=O)C(F)(F)F)c4)cc3)CC2)C1 [NAVITOCLAX] | – | 86.7 nM | 6.26 µM·h | – | 5.9 nM | 4.2 nM | bioavailability [5]: 20%; AUC [9]: 56.7 µM·h; AUC [10]: 27.8 µM·h; AUC [11]: 6.61 µM·h; half-life [12]: 4 h; half-life [13]: 4 h; half-life [14]: 4 h; half-life [15]: 4 h; bioavailability [16]: 20%; bioavailability [17]: 20%; bioavailability [18]: 20%; bioavailability [19]: 20%; inhibition in vivo at 100 mg/kg [20]: 100% |
| CN(C)CC[C@H](CSc1ccccc1)Nc1ccc(S(=O)(=O)NC(=O)c2ccc(N3CCN(Cc4ccccc4-c4ccc(Cl)cc4)CC3)cc2)cc1S(=O)(=O)C(F)(F)F | < 1 nM | 39.4 nM | 0.83 µM·h | 21 | 4.7 nM | 12 nM | – |
| CN(C)CC[C@H](CSc1ccccc1)Nc1ccc(S(=O)(=O)NC(=O)c2ccc(N3CCN(CC4=C(c5ccc(Cl)cc5)CCOC4)CC3)cc2)cc1[N+](=O)[O-] | 2.4 nM | 266 nM | – | – | 33 nM | 55 nM | – |
| CN(C)CC[C@H](CSc1ccccc1)Nc1ccc(S(=O)(=O)NC(=O)c2ccc(N3CCN(Cc4ccccc4-c4ccc(Cl)cc4)CC3)cc2)cc1C(=O)C(F)(F)F | < 1 nM | 2010 nM | 1.25 µM·h | 0.62 | 55 nM | 329 nM | – |
